HTR1E antagonist: 5-HT1E (human) receptor antagonism; CHO 5-HT1E Ga15 NFAT-bla reporter, FRET, antagonist; inhibition, % at 6 µM; 65,000 compounds, 0.99% hits; AID 571;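 active = inhibition above a set limit, the mean inhibition across every tested compound plus 3 SD, cut at about 29% in these data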;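 note: signal is the 460 over 535 nm emission ratio of beta-lactamase substrate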
Target sequence (P28566 whole entry, looked up): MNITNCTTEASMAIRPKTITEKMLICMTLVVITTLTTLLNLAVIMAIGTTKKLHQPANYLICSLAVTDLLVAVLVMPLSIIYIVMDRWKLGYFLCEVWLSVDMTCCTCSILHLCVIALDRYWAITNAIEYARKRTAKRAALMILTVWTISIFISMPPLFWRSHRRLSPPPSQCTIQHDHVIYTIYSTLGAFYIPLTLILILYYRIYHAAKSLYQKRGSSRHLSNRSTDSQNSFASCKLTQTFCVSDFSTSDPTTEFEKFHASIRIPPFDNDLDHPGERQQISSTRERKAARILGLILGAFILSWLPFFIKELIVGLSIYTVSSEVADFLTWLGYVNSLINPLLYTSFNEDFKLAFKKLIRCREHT
5HT1E ag: agonists of human 5-HT1E serotonin receptor; activation, % at 6 µM; 65,000 compounds, 0.69% hits; P28566; AID 574; CHO 5-HT1E Ga15 NFAT-bla reporter, FRET; 0% DMSO wells, 100% control agonist wells;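 active = activation above a set limit, the screen-wide mean activation plus 3 SD, cut at about 8.5% in these data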
S1P3 ag: S1P3 (human) receptor agonism | 60,000 compounds, 0.1% hits | AID 373 | S1P3 NFAT-BLA reporter cells, FRET ratio; relative to 1 µM S1P, basal subtracted | activation, % at 4.5 µM;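 active = activation above the screen-wide mean plus 3 SD, cut at about 4.5% in these data, passing the limit was not always enough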
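Assay system: CHO cells stably expressing human S1P3, Gα16 and NFAT-β-lactamase reporter. Timing: overnight plating, 4 h compound 37 °C, 2 h substrate RT. Signal: β-lactamase FRET emission ratio 460/535 nm. Measure: percent activation versus median 1 µM S1P response, basal-subtracted, per plate. Repeats: primary screen single test, confirmation screen in triplicate.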
S1P1 ag pot: activates or potentiates agonism at human S1P1 receptor. P21453. S1P1 CRE-bla cells, forskolin, beta-lactamase FRET, potentiator mode; S1P1 agonist co-added at EC20, 2 nM; 100% = saturating reference agonist, 0% = basal. 56,000 compounds, 0.57% hits. AID 449. activation, % at 9.5 µM;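 active = activation above a cutoff set at the mean activation of all tested compounds plus 3 SD, cut at about 54% in these data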;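 note: forskolin at 4 µM as EC80 and the EC20 agonist is SEW2871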
5-HT1A blocker: blocks the human serotonin 5-HT1a receptor; AID 612; CHO 5-HT1a Ga15 NFAT-bla reporter, antagonist mode; inhibition, % at 10 µM; P08908; 62,000 compounds, 0.68% hits;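 active = inhibition above the mean of all tested compounds plus 3 SD, cut at about 43% in these data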;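 note: receptor stimulated by 5-CT agonist at 100 nM near EC80; beta-lactamase reporter measured by ratiometric fluorescence of a cleavable substrate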
5HT1a ag: agonists of human 5-HT1a serotonin receptor. P08908. CHO 5-HT1a Ga15 NFAT-bla reporter, FRET ratio; 0% basal, 100% maximal reference agonist. activation, % at 10 µM. 65,000 compounds, 0.56% hits;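 active = activation above the screen-wide mean activation plus 3 SD, cut at about 19% in these data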
Each line names hits and unclear results; the compound was inactive in the other large screens. Rows were chosen to be rich in hits. Some 3% of all compounds tested hit in one or more screens of this group.

CCOC(=O)c1cc2c(ccn2C)n1Cc1ccccc1C	5-HT1A blocker 44.1
O=C(CN(CCc1ccccc1)C(=O)CN1C(=O)COc2ccccc21)NCc1ccco1	none
Cc1ccc2[nH]c3c(N4CCN(Cc5ccccc5)CC4)ncnc3c2c1	none (no result: 5-HT1A blocker)
O=C(CSc1ncnc2c1oc1ccccc12)N1CCCc2ccccc21	S1P1 ag pot 64.9
CC1(C)CC(=O)C(C=NCc2ccc3c(c2)OCO3)=C(O)C1	none
CCN(CC)CCCN1C(=O)C(=O)/C(=C(/O)c2ccc3c(c2)OCO3)C1c1ccccn1 (configuration not stated)	none
COc1ccccc1NC(=O)NCCCN1CCN(c2cccc(Cl)c2)CC1	none
C=CCn1c(=O)c2ccccc2n2c(SCC(=O)c3ccccc3)nnc12	none
Cc1c(C(=O)NCc2cccnc2)oc2ccccc12	HTR1E antagonist 32.6
CC1(C)CC(=O)c2cc(OCC(=O)NCc3cccnc3)ccc2O1	none
Cn1c(C(=O)N2CCN(c3ccccn3)CC2)cc2c(=O)n(C)c3ccccc3c21	5HT1E ag 21.3
COc1ccc(NC(=O)CSc2ccccn2)cc1OC	none
Clc1ccc(OCc2nnc(SCc3nc4ccccc4[nH]3)n2Cc2ccco2)cc1	S1P1 ag pot 61
CCOc1ccc(-c2[nH]ncc2-c2ccc(OC)c(OC)c2)c(O)c1	none
COc1ccccc1-c1cc(C(F)(F)F)nc(N2CCCC2)n1	none (no result: S1P3 ag, S1P1 ag pot)
CCOc1ccc(C2=Nn3c(nnc3-c3ccc(OC)cc3)SC2)cc1	HTR1E antagonist 39
Cc1cc(C(=O)OCC(=O)NCc2ccco2)c(C)n1-c1ccc(F)cc1	HTR1E antagonist 37
CCOC(=O)N1CC=C2C(C#N)=C(N)C(C#N)(C#N)[C@H](c3ccc(OCC)c(OCC)c3)[C@H]2C1	none
Cc1cc(-c2nn3c(C)nnc3s2)ccc1NC(=O)C(C)(C)C	none
Cn1c(SCC(=O)Nc2ccc(N3CCOCC3)c(Cl)c2)nnc1-c1ccccc1	S1P1 ag pot 89
COc1ccc(N2CC(C)Cn3c2nc2c3c(=O)n(CCc3ccccc3)c(=O)n2C)cc1 (configuration not stated)	5HT1E ag 12
CC(=O)Nc1ccc(S(=O)(=O)N(C)c2ccc(O)cc2)cc1	5HT1E ag 52
CSc1nc(-c2ccco2)cc(-c2ccccc2)c1C#N	none
CC(C)[C@H](NC(=O)OC(C)(C)C)c1nnc(S(=O)(=O)Cc2c(F)cccc2Cl)o1	HTR1E antagonist 67, 5-HT1A blocker 79
O=C(c1ccco1)N(CCCN1CCOCC1)c1nc(-c2ccc(Cl)cc2)cs1	5-HT1A blocker 47.6
Nc1nc(-c2ccccc2)nc(-c2ccccc2O)n1	5-HT1A blocker 51.4
CCC(C)(C(=O)NC1CCCC1)N(Cc1cccs1)C(C)=O (configuration not stated)	none (no result: S1P3 ag, S1P1 ag pot)
CN1CCCC(OC(=O)c2cc(Cl)ccc2Cl)C1 (configuration not stated)	5HT1E ag 13.4
Clc1cccc(N2CCN(CCNc3nc4ccccc4n4cnnc34)CC2)c1	5HT1E ag 8.9
NC(=O)c1ccc(OCC(F)(F)C(F)(F)C(F)(F)C(F)(F)C(F)(F)C(F)F)cc1	S1P1 ag pot 62.8
COc1ccccc1NC(=O)COc1ccc(CO)cc1Cl	none
COc1cc(C(=O)OCn2nnc3ccccc3c2=O)cc(OC)c1OC	none (no result: S1P3 ag, S1P1 ag pot)
